Source: PubChem BioAssay
MC4R antagonist: antagonists of human melanocortin 4 receptor (MC4R). P32245. MC4R-expressing cells, MTII-stimulated cAMP, LANCE TR-FRET. inhibition, % at 6.5 µM. actives 0.48% (n = 360,000);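 active means inhibition above its plate's cutoff, the mean of tested wells on that plate plus 3 SD, cut at about 29% in these data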;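 further: 0% = Melanotan II alone and 100% = Melanotan II plus saturating MCL0020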
Target sequence (P32245 whole entry, looked up): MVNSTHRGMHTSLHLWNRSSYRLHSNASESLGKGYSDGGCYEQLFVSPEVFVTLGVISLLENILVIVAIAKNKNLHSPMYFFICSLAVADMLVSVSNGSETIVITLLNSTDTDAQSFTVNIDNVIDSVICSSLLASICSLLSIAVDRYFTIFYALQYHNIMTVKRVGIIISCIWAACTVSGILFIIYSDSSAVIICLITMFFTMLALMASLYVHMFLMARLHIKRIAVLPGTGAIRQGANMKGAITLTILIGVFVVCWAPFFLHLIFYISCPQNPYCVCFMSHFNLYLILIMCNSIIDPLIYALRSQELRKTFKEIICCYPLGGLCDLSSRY
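Material: U2OS-MC4R stable cell line | Reagent: Melanotan II challenge after compound preincubation | Doses: One concentration, 6.5 µM nominal | Incubation: 30-min compound preincubation, 1-h Melanotan II challenge, 1-h detection, room temperature | Signal: TR-FRET cAMP assay | Replicates: One well per compound, no replicates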
TAG inh: triacylglycerol accumulation inhibition; H9c2 cells, Nile Red lipid (TAG) fluorescence; cells loaded with 200 µM oleic acid; inhibition, % at 12.5 µM; AID 651582; actives 0.66% (n = 230,000);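 active means pattern-corrected inhibition of lipid staining of at least 50% with the nuclear-stain viability signal not falling by more than 50%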;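 further: 0% = DMSO wells and 100% = triacsin C control wells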
MC4R ag barr: activates human MC4R beta-arrestin recruitment. P32245. U2OS MC4R beta-arrestin complementation, luminescence; percent of melanotan II response, DMSO zero. activation, % at 8.9 µM. actives 0.98% (n = 360,000). AID 540308;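 active means activation above a per-plate cutoff, the mean activation of sample wells on that plate plus 3 SD, cut at about 8% in these data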
Calb FLC: affects C. albicans growth with fluconazole; growth inhibition, % (no concentration beside the values); AID 1979; actives 0.57% (n = 300,000); C. albicans CaCi-2 + fluconazole, Alamar Blue growth, 48 h;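 active means growth inhibition above about 58% in most replicates, limit read from the data, passing the limit was not always enough; inconclusive means exactly half the replicates above a set limit; inactive means most replicates below a set limit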;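 further: all wells also contain fluconazole at 8 µg/ml as a sub-toxic cotreatment; 0% = median of DMSO wells and 100% = median of geldanamycin control wells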
GalR3 antag: blocks the human galanin receptor 3. O60755. HEK293 GalR3-CNG cAMP membrane potential fluorescence; galR3 body fused to GalR1 C-terminus. inhibition, % at 3 µM. actives 0.44% (n = 360,000). AID 651719;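 active means inhibition above the screen-wide average plus 3 SD, cut at about 13% in these data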;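 further: forskolin and galanin both at EC90 stimulate the cells; cAMP rise reported by CNG channel membrane potential dye signal; 0% = forskolin plus galanin with DMSO and 100% = forskolin alone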
Target sequence (O60755 1-299 limits assumed): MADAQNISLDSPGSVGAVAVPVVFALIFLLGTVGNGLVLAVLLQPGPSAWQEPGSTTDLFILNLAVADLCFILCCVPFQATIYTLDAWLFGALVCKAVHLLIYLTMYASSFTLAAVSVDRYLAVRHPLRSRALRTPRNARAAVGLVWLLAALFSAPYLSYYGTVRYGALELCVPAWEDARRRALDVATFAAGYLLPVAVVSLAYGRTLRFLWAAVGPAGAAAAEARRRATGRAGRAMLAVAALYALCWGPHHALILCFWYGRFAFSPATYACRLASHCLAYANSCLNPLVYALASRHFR
Efflux pump mplx: inhibitors of Candida antifungal efflux pumps expressed in yeast. S. cerevisiae Candida pump triplex, Nile Red efflux. inhibition, % at 10 µM. actives 0.44% (n = 330,000). AID 485275;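 active means plate passing quality check with inhibition over a set limit, or well fluorescence over plate mean plus 4 SD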;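 further: Nile Red retained in pooled yeast measured as flow cytometry median fluorescence; 0% = buffer negative control and 100% = Enniatin B positive control; higher means more Nile Red kept so more efflux inhibition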
The depositor's hits bear a star. The list is not random: actives were taken first. Their share in the collection is about 2.9%.

For O=C(Nc1cc(C(F)(F)F)ccc1F)C1Cc2c(-c3ccccc3Oc3ccccc3)ccnc2O1 (configuration not stated) the results were MC4R antagonist 13, TAG inh -45, MC4R ag barr 2 and GalR3 antag -3.
CCN1CCN(Cc2ccc(NC(=O)c3cc(NC(=O)c4cc(-c5ccc(OC)cc5)n[nH]4)cc(OC)c3)cc2C(F)(F)F)CC1 was read as MC4R antagonist -1, TAG inh 69*, MC4R ag barr 0, Calb FLC 52, GalR3 antag 6 and Efflux pump mplx 0.
Screening O=C1NC(Cc2ccccc2)c2nc3ccc(Cl)cc3c(=O)n2-c2ncccc21 (configuration not stated) returned MC4R antagonist 6, TAG inh 17, MC4R ag barr -1 and GalR3 antag -5.
`C#CCOCCOCCOCCNc1nc(N2CCN(C(=O)CCCCCCCCCCNC(=O)[C@H](CO)n3cc(CCCSC)nn3)CC2)nc(N2CCN(C(=O)CCCCCCCCCCNC(=O)[C@@H]([C@H](C)O)n3cc(C)nn3)CC2)n1` gave Efflux pump mplx 0.
For COc1c(O)cc2c(c1O)[C@@H]1O[C@H](CO)[C@@H](O)[C@H](O)C1OC2=O (some centres not stated) the results were MC4R antagonist 4, MC4R ag barr -2, Calb FLC -3, GalR3 antag 13* and Efflux pump mplx 0.
Screening O=C(NC1CCCCC1)c1ccc(S(=O)(=O)c2ccccc2Cl)c([N+](=O)[O-])c1 returned Calb FLC -1 and Efflux pump mplx 0.
CCOc1ccc(-c2cc(C(=O)NCc3ccccc3)[nH]n2)c(C)c1 was read as MC4R antagonist 4, TAG inh -21, MC4R ag barr 0 and GalR3 antag -6.
`O=C1C=CC2(O[C@H](c3ccccc3)[C@@H](c3ccccc3)O2)[C@H](Sc2ccccc2O)C1` gave MC4R antagonist 28, TAG inh 86, MC4R ag barr -3 and GalR3 antag 16*.
Screening CCN(c1ccccc1)S(=O)(=O)c1ccc(Cl)c(NC(=O)CN2C(=O)NC3(CCCC3)C2=O)c1 returned MC4R antagonist 11, TAG inh 9, MC4R ag barr -4, Calb FLC 96*, GalR3 antag -2 and Efflux pump mplx 0.
`N#C/C(=C/c1ccc(-c2cc(C(=O)O)cc(C(=O)O)c2)o1)c1nc2ccccc2s1` gave Calb FLC 10 and Efflux pump mplx 0.8*.
Screening COc1ccc(NC(=O)CSc2nc3n[nH]c(C)c3c(=N)n2-c2ccc(Cl)c(C)c2)cc1OC returned MC4R antagonist 17, MC4R ag barr 25*, Calb FLC 22 and Efflux pump mplx 0.
`Cc1ccc(CN2C(=O)C(Cc3ccccc3)Nc3ncnc(N4CCCCC4)c32)cc1` (configuration not stated) gave MC4R antagonist -2, TAG inh 4, MC4R ag barr -2, Calb FLC -14, GalR3 antag 2 and Efflux pump mplx 0.
`O=C(NCC1CCCO1)c1cc2n(n1)C(C(F)(F)F)CC(c1ccc(Br)cc1)N2` (configuration not stated) gave MC4R antagonist 9, TAG inh 12, MC4R ag barr -1, Calb FLC 93*, GalR3 antag -2 and Efflux pump mplx 0.
For CCCN(CCC)C1=CC(=[N+]2CCCC2)CC(C)(C)C1 the results were MC4R antagonist 3, MC4R ag barr -1, Calb FLC -66, GalR3 antag 24* and Efflux pump mplx 0.
Screening COc1ccc(CCC(=O)Nc2ccc(-c3noc(-c4ccc(OC)c(OC)c4)n3)cc2)cc1 returned MC4R antagonist -20, TAG inh 26, MC4R ag barr 0, Calb FLC 10, GalR3 antag -2 and Efflux pump mplx 0.
`C=CCNC(=S)N(C)[C@H]1C[C@H]2c3[nH]c4c(-c5ccccc5)cccc4c3CCN2C(=O)[C@H]1[C@H](C)O` gave GalR3 antag -6.
NC(=S)N/N=C/c1ccc(C23CC4CC(CC(C4)C2)C3)cc1 was read as Calb FLC -2 and Efflux pump mplx 0.6*.
COc1ccc(C2=CCCC2)c(OC)c1 was read as MC4R antagonist -8, TAG inh -1, MC4R ag barr -1 and GalR3 antag -5.
`Cc1cc2c(cc1C)CSC(c1ccc(O)cc1)SC2` gave MC4R antagonist -5, MC4R ag barr 8.6*, Calb FLC 8, GalR3 antag -5 and Efflux pump mplx 0.
`Cc1ccc(S(=O)(=O)N2CCC(C(=O)Nc3ccc(N4CCOCC4)cc3)CC2)cc1C` gave MC4R antagonist 4, TAG inh 3, MC4R ag barr 0 and GalR3 antag -4.
COC(=O)c1ccc(C2C(Oc3ccccc3)C(=O)N2CCc2ccc(OC)c(OC)c2)cc1 (configuration not stated) was read as MC4R antagonist 6, MC4R ag barr 8.9*, Calb FLC -2, GalR3 antag -4 and Efflux pump mplx 0.
For CC(=O)OCC(=O)C1(O)CCC2C3CCC4CC(O)CCC4(C)C3C(=O)CC21C (configuration not stated) the results were MC4R antagonist 1, MC4R ag barr -1 and GalR3 antag -7.
`CCO[C@H]1OC(C(=O)NCc2nc3ccccc3[nH]2)=C[C@@H](c2cn(C(C)=O)c3ccccc23)[C@@H]1CCCO` gave MC4R antagonist 3, MC4R ag barr -1, Calb FLC 17, GalR3 antag -2 and Efflux pump mplx 0.
CCCCCCCCN1C(=O)[C@@H](CC(=O)NCc2cccc3ccccc23)C[C@@]2(C(=O)OC)C1=C[C@H](C1CCCC1)O[C@@H]2C was read as GalR3 antag -6.
Screening CCOc1ccc(N=Nc2ccc(O)c3ncccc23)cc1 returned MC4R antagonist 0, MC4R ag barr -1, Calb FLC 83*, GalR3 antag -10 and Efflux pump mplx 0.
C#CC[N+](C)(C)CCCCCCCCCC was read as MC4R antagonist 9, MC4R ag barr -1, Calb FLC -25, GalR3 antag -2 and Efflux pump mplx 0.
For COc1ccc(Cl)cc1C(=O)OCC(=O)NC(=O)c1cccn1C the results were MC4R antagonist 5, MC4R ag barr 1, Calb FLC inconclusive, GalR3 antag -3 and Efflux pump mplx 0.
Screening CCc1ccc2nc(N(CCCN(C)C)C(=O)c3ccc(S(=O)(=O)N(C)C4CCCCC4)cc3)sc2c1 returned MC4R antagonist 11, TAG inh 2, MC4R ag barr 13*, Calb FLC -4, GalR3 antag -1 and Efflux pump mplx 0.
Screening COC(=O)c1c(NC(=O)c2ccc([N+](=O)[O-])o2)sc2c1CCN(C(C)C)C2 returned MC4R antagonist 3, TAG inh 59*, MC4R ag barr -4, Calb FLC 2, GalR3 antag -5 and Efflux pump mplx 0.
Screening CCN1C(=O)[C@@H]2Cc3c([nH]c4ccccc34)C(c3cc(OC)c(OC)c(OC)c3)N2C1=S (some centres not stated) returned MC4R antagonist 4, MC4R ag barr -1, Calb FLC -7, GalR3 antag -4 and Efflux pump mplx 0.
